# TAG inh: inhibitors of triacylglycerol accumulation, primary screen, cell-based, uHTS, fluorescence, H9c2; actives 0.66% (n = 230,000); inhibition, % at 12.5 µM; H9c2 cells, Nile Red lipid (TAG) fluorescence; cells loaded with 200 µM oleic acid;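 active means pattern-corrected inhibition of lipid staining of at least 50% with the nuclear-stain viability signal not falling by more than 50%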;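 further: 0% = DMSO wells and 100% = triacsin C control wells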
# Hep lipid drop: inhibitors of hepatocyte lipid droplet formation, primary screen, imaging, high-throughput imaging, BODIPY stain; AML12 mouse hepatocytes, oleate lipid droplets; inhibition, % at 6.5 µM; actives 0.4% (n = 240,000); AID 1656, 2009;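 active means lipid droplet intensity inhibited by at least 50%, with more than 500 cells counted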
#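 Test system: AML12 hepatocytes (mouse); reagent: oleate loading, 100 µM; dosing: one dose, 6.5 µM compound; incubation: overnight exposure; signal: fluorescence imaging, 20x objective, two fields per well; read-out basis: % inhibition of corrected integrated BODIPY droplet signal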
# Jurkat NFkB inh: inhibitors of induced NF-kB luciferase reporter, primary screen, TCR NF-kB activation inhibitor project, cell-based, luminescence, uHTS | actives 0.53% (n = 330,000) | inhibition, % at 4 µM | AID 435003, 2010 | Jurkat, PMA/ionomycin-induced NF-kB luciferase reporter; in the data active means inhibition above about 50%
# 697 NFkB inh: inhibitors of PMA/ionomycin-induced NF-kB reporter, 697 cells, primary screen, B-cell NF-kB inhibitor project, cell-based, luminescence, uHTS | AID 435022, 2010 | actives 0.33% (n = 330,000) | inhibition, % at 4 µM | 697 B-cell NF-kB luciferase reporter, 16 h; in the data active means inhibition above about 35%
# hiPSC survival: enhancers of single-cell hiPSC survival, primary screen, ATPlite luminescence; actives 0.044% (n = 360,000); survival enhancement, % at 20 µM; 100% = ROCK inhibitor wells, 0% = DMSO; in the data active means survival enhancement above about 18%;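 further: cells exposed to compounds for 16 hours before the ATP read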
# Gli-Sufu antag: Gli-Sufu pathway antagonists, primary screen, luciferase luminescence, Sufu-KO-LIGHT cells, uHTS; inhibition, % at 5 µM; actives 0.74% (n = 340,000); Sufu-KO-LIGHT fibroblasts, Gli luciferase reporter luminescence; AID 588413, 2011;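 active means inhibition above about 55%, limit read from the data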;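 further: 0% = DMSO-treated cells and 100% = wells with medium but no cells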
# Gli-Sufu confirm: Gli-SUFU pathway antagonists, confirmation, single concentration, luciferase luminescence, Sufu-KO-LIGHT cells; inhibition, % at 5 µM; actives 40% (n = 2,500); Gli luciferase reporter; shares compounds with Gli-Sufu antag; AID 602428, 2012;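 active means mean inhibition at 5 µM reaching about 45%, limit read from the data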;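 further: plate controls were DMSO-treated cells for no effect and wells lacking cells for full effect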
# SufuKO cytotox: cytotoxicity in Sufu-KO-LIGHT cells, confirmation, cytotoxicity control for Gli-SUFU antagonist project, cell-based, ATP luminescence, single concentration | shares compounds with Gli-Sufu antag | actives 32% (n = 2,500) | AID 651994, 2013 | cytotoxicity, % at 5 µM;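 active means mean cytotoxicity at 5 µM above about 25%, limit read from the data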;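 further: cells exposed to compound overnight for roughly 16 to 18 hours; plate controls were DMSO wells with cells for no effect and medium without cells for full effect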
# Wnt3a counter: Wnt3a reporter signal inhibition, confirmation, counter-screen for Gli-SUFU antagonist project, Wnt-LIGHT cells, luminescence, single concentration; shares compounds with Gli-Sufu antag; Wnt3a-driven luciferase reporter; inhibition, % at 6.25 µM; actives 20% (n = 2,500); AID 651995, 2013;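 active means mean inhibition above about 25%, limit read from the data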
# Numbers without * were called inactive; . = not tested or not shown. The list is not random: actives were taken first. Their share in the collection is about 1.8%.
SMILES,TAG inh,Hep lipid drop,Jurkat NFkB inh,697 NFkB inh,hiPSC survival,Gli-Sufu antag,Gli-Sufu confirm,SufuKO cytotox,Wnt3a counter
Cc1ccc2ccc[n+](Cc3ccccc3)c2c1,-37.5,.,29.3,0.6,-0.3,21.8,.,.,.
Cc1ccccc1C1NC(c2ccccc2C)C([N+](=O)[O-])C(C)(C)C1[N+](=O)[O-] (stereo not drawn),-11.4,-10.2,10.3,-9.0,-0.2,54.0,16.5,10.8,-16.2
O=C(Cn1nnc(-c2ccccc2)n1)c1ccccc1,.,.,-16.5,-4.8,-0.5,56.7*,-2.3,3.6,5.0
COc1cc(NS(=O)(=O)c2ccc(C)cc2C)cc(OC)c1OC,-13.7,.,30.2,12.7,0.5,53.3,50.4*,16.6,10.1
COc1ccc(-c2cn(-c3ccc(Br)cc3)c3[n+]2CCS3)cc1,.,-0.9,10.5,-20.1,-1.7,74.5*,76.3*,24.4,60.8*
O=C(N/N=C/c1cccc2nccnc12)c1ccccc1O,23.8,27.4,-0.3,18.1,0.0,2.2,.,.,.
c1ccc(-c2nc(-c3ccccn3)no2)cc1,.,3.4,2.9,-70.6,-6.2,13.3,.,.,.
O=C(OCCOc1cccc(Cl)c1)c1cc(S(=O)(=O)N2CCCCC2)ccc1N1CCOCC1,-65.4,.,26.4,-33.9,0.5,63.9*,66.3*,35.7*,19.5
CCOC(=O)C1CCCN(C2CCN(Cc3nc(Cc4ccccc4)no3)CC2)C1 (stereo not drawn),1.4,-21.0,5.6,28.6,-0.1,50.0,23.3,10.4,-28.6
CCS(=O)(=O)c1ccc(OC)c(N=Nc2ccc(O)c3ncccc23)c1,3.7,-0.5,5.5,-20.4,-0.7,11.1,.,.,.
NS(=O)(=O)c1ccc(CCNC(=O)c2ccc(Cn3c(=O)[nH]c4ccccc4c3=O)cc2)cc1,13.3,-23.1,-8.7,-3.3,3.4,-8.7,.,.,.
COc1ccc(-c2oc3ccc(N4CCOCC4)cc3c2C#CCO)cc1,22.2,.,12.7,-56.6,1.6,8.4,.,.,.
CCOC(=O)N1CCN(C(=O)c2ccc3c(c2)N(Cc2cccc(Cl)c2)C(=O)c2ccccc2S3=O)CC1 (stereo not drawn),.,-31.6,12.2,-12.8,-0.2,55.9*,12.3,12.0,2.4
CCN(Cc1ccncc1)C(=O)C1CCN(S(=O)(=O)c2cccs2)CC1,-4.9,12.1,-4.3,12.8,-1.2,98.9*,13.2,18.3,9.9
CCn1cc(CNC(=O)C2CCC(=O)N(Cc3ccccc3F)C2)cn1 (stereo not drawn),.,-2.6,-19.2,-6.2,0.6,50.6,20.9,-1.6,15.1
COc1ccc(Nc2ncc(C(=O)N3CCN(Cc4ccccc4)CC3)c3ccccc23)cc1,18.7,.,3.2,-1.1,-0.3,99.2*,29.4,6.5,-89.7
CCN(Cc1ccncc1)C(=O)c1cc(COc2ccc(F)cc2F)on1,.,-3.7,0.6,-29.9,-0.5,50.8,31.7,-8.0,-22.5
CCN(CC)c1ccc(/C=N/NC(=S)NC)c(O)c1,15.6,-1.5,-40.4,-19.4,-0.9,84.4*,24.9,20.7,-98.8
COc1ccc(NC(=O)Nc2cccc3[nH]c([C@@H]4O[C@H](CO)[C@@H](O)[C@H](O)[C@H]4O)nc23)cc1OC1CCCC1,8.6,.,.,.,0.7,.,.,.,.
Cc1cc(Br)c(Oc2cc(NN3CCCCC3)c([N+](=O)[O-])cc2[N+](=O)[O-])c(Br)c1,30.2,.,.,.,0.5,20.3,.,.,.
Cc1ccc(C#N)c(SCc2nnc(-c3ccc(Cl)cc3)o2)n1,.,-13.0,17.3,-195.4,-4.1,75.0*,87.5*,60.2*,99.5*
CCc1ccccc1NC(=S)N(CCCN1CCN(C)CC1)Cc1cccs1,-0.6,8.2,-0.7,-1.1,-0.5,54.1,16.9,3.7,13.7
O=C(CS(=O)(=O)c1c[nH]c2ccccc12)N1CCc2ccccc21,6.9,-12.0,3.5,6.6,-0.9,-6.5,.,.,.
Cc1ccc(/C=N/OC(=O)c2nn(C)cc2Cl)cc1,.,2.6,-15.6,1.3,-3.3,-8.6,.,.,.
O=C(Nc1ccc2oc(-c3ccccc3F)nc2c1)c1ccc2c(c1)OCCO2,.,.,1.3,-61.6,-0.8,54.4,11.8,11.8,-54.3
SMILES,TAG inh,Hep lipid drop,Jurkat NFkB inh,697 NFkB inh,hiPSC survival,Gli-Sufu antag,Gli-Sufu confirm,SufuKO cytotox,Wnt3a counter
CN(/N=C\c1ccc(O)c(O)c1)c1nc(-c2ccccc2)cc(-c2ccccc2)n1,33.6,.,-19.8,-30.4,3.6,90.5*,81.5*,25.6*,88.6*
COc1ccccc1CCN1CCCC(CN(C)Cc2ccc(OCCO)cc2)C1 (stereo not drawn),1.8,-2.6,-4.8,-9.7,-0.6,55.0,28.1,8.2,-9.5
CC(C)NC(=O)c1ccccc1NC(=O)C1CCCO1 (stereo not drawn),.,13.9,1.8,5.7,2.9,58.5*,13.1,7.5,-1.2
O=[N+]([O-])c1ccc(N2CCN(C(=S)NCc3ccc(Cl)cc3)CC2)cc1,-50.2,-67.8,25.9,20.9,2.2,57.8*,42.9,7.6,-56.5
COC(=O)CCC(=O)N(C)CC1CCCN(CCc2cccc(C(F)(F)F)c2)C1 (stereo not drawn),-3.8,-2.1,5.5,-3.1,0.0,56.2*,17.0,6.6,-23.0
CCOC(=O)c1[nH]c2ccccc2c1NC(=O)CC(C)C,9.8,6.1,-16.9,-11.0,0.0,53.6,22.6,8.8,-19.5
CCCN1CCC(=O)N([C@H](CSc2ccc(OC)cc2)Cc2ccccc2)CC1,-45.2,-2.4,12.7,11.1,1.9,52.5,48.4*,18.1,10.2
Fc1ccccc1COc1ccc(-c2nnn(Cc3ccccc3F)n2)cc1,10.9,.,14.9,28.5,-0.4,-5.0,.,.,.
COc1ccccc1-c1c(C)nn2c(N3CCOCC3)cc(C)nc12,.,8.4,-9.5,-13.3,-0.2,-3.3,.,.,.

# Compound activity (PubChem)
